# In the library only some 1.5% were active in any assay of this set; here they are far more common.
# Rpn11 inh – blocks the human proteasome subunit Rpn11. O00487. human 26S proteasome, Ub4-pepOG fluorescence polarization; 20S core pre-blocked with epoxomicin. calls only at 20 µM. hit rate 0.59% among 360,000;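 active = inhibition at 20 µM, scaled to each plate's controls, above about 33%, limit read from the data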
# TPT1 inhibitor – blocks Candida albicans tRNA 2'-phosphotransferase. hit rate 0.81% among 300,000. inhibition, % at 5 µM. recombinant caTPT1, FP RNA substrate dephosphorylation. AID 1962;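 active = inhibition above the mean of all tested compounds plus 3 SD, set per screening campaign, cut at about 24% in these data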;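 note: plate controls were DMSO alone for no effect and ferristatin control at 100 nM for full effect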
# CSN inh – blocks human CSN-mediated cullin deneddylation; Q92905; Purified CSN, SCF-Nedd8-OG deneddylation, fluorescence polarization; inhibition, % at 12.5 µM; hit rate 0.38% among 360,000; AID 651999;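 active = pattern-corrected inhibition above about 35%, with an unprinted fluorescence ratio check between 0.5 and 1.5, limit read from the data, passing the limit was not always enough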;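 note: 0% = enzyme with substrate and 100% = substrate without enzyme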
# Target sequence (Q92905 whole entry, looked up, one chain of several): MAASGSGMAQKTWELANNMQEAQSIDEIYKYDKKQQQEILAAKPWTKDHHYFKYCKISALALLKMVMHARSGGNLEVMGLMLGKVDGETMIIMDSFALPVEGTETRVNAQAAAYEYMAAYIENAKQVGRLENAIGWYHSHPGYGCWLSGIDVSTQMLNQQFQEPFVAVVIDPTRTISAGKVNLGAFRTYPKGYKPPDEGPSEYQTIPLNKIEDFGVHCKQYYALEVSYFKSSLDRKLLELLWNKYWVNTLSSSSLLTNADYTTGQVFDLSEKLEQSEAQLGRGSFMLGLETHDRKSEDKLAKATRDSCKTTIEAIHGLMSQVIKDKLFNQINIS
#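 Material: human Csn5 produced in HEK293T cells; Input: enzyme 0.24 nM; Reagent: SCFSkp2-Nedd8OG substrate at 10 nM final; Dosing: 12.5 µM compound; Incubation: 90 min reaction at room temperature; Detection: fluorescence polarization of the substrate; Evaluation: % inhibition of substrate cleavage by Csn5; Control set: substrate-only high control, full reaction low control.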
# HNF4A DNA FP – change in binding of human HNF4 alpha to DNA. P41235. HNF4a-FITC DNA binding, fluorescence polarization, 1 h. activity change, % at 10 µM. hit rate 0.3% among 360,000; in the data active = activity change above about 30%, passing the limit was not always enough
# Rpn11 inh conf – confirmation of human proteasome Rpn11 inhibitors. shares compounds with Rpn11 inh. inhibition, % at 20 µM. hit rate 29% among 1,900. purified human 26S proteasome, Ub4-pepOG fluorescence polarization; proteasome pretreated with epoxomicin
# MMP-2 inh – MMP-2 (human) inhibition counter-screen; AID 602330; shares compounds with Rpn11 inh; recombinant MMP-2, FRET peptide cleavage fluorescence; inhibition, % at 20 µM; hit rate 4% among 1,900;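 note: human MMP-2 activated beforehand with APMA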
# Thrombin inh – thrombin (bovine) inhibition counter-screen. bovine thrombin cleavage of Ub4-pepOG, fluorescence polarization. AID 602333. shares compounds with Rpn11 inh. inhibition, % at 20 µM. hit rate 13% among 1,900;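 active = mean inhibition at least 40% at 20 µM, or signal 3 deviations below plate average, so some actives read negative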;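 note: plate controls were thrombin with DMSO for no effect and buffer wells lacking thrombin for full effect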
# * = called active by the depositor; i = inactive; . = no result shown; + = active, no number. Cut-off read from the data, not from the text of the source, unless noted: active = inhibition above about 40%; inactive = the rest.
SMILES,Rpn11 inh,TPT1 inhibitor,CSN inh,HNF4A DNA FP,Rpn11 inh conf,MMP-2 inh,Thrombin inh
COc1cccc(-c2nn(-c3ccccc3)cc2CO)c1,i,-3,-2,-2,.,.,.
Cc1ccc2sc(NNC(=O)c3cc(=O)c4ccccc4o3)nc2c1C,+,12,10,13,20,12,-14
O=C(Cc1cccs1)N(Cc1cccs1)C1(C(=O)NC2CCCC2)CCCCC1,+,-2,-3,0,2,-6,6
CCCCOc1nc2ccccc2nc1C(C#N)C(=O)NC1CCCCC1 (centres undefined),+,-4,14,0,-3,-23,-5
COc1ccc(NC(=O)c2cc(-c3ccco3)nc3ccccc23)cc1S(=O)(=O)N1CCOCC1,i,21,40,-29,.,.,.
Cc1sc2nc(SCC(=O)Nc3ccccc3F)[nH]c(=O)c2c1C,i,2,-3,0,.,.,.
Cc1cc(Br)ccc1SCC(=O)OC/C(O)=C(\C#N)c1nc2ccccc2[nH]1,+,17,4,28,18,-44,0
N#Cc1cccc(NC(=O)CSc2sc3c(O)cc(=O)[nH]c3c2C#N)c1,+,0,11,-27,-4,-22,-17
COc1nc(-c2ccccc2)ccc1-c1noc(-c2cccs2)n1,+,4,7,4,28,-24,22
O=C(CCCN1C(=O)/C(=C\c2cccs2)SC1=S)Nc1ccccn1,+,2,6,1,5,-35,-8
Cn1c2ccccc2c(=O)c2c(=O)n(C3CCCCCC3)c(C3CCCCC3)nc21,+,.,-5,67*,-4,-40,-7
Cc1cc(O)c(C(C)C)cc1N=Cc1ccccc1O,+,-1,9,21,25,-20,24
Cc1ccccc1CN1C(=O)C(C)Sc2ccc(-c3ccco3)cc21 (centres undefined),+,.,30,19,46*,4,25
C=CCNC(=O)/C(C#N)=C/c1c(N(Cc2ccccc2)Cc2ccccc2)nc2ccccn2c1=O,+,0,1,0,19,21,12
CCN(CC)c1ccc(N2C(=O)CSC2=S)cc1,+,-5,-6,3,-3,61*,-22
CCc1ccc2nc(SCC(=O)N3CC(=O)Nc4ccccc43)c(C#N)cc2c1,i,23,3,1,.,.,.
Cc1nc2ccc(N=NC3=C(O)CC(C)(C)CC3=O)cc2s1,i,4,-3,4,.,.,.
O=C(N=Nc1c(O)[nH]c2ccc([N+](=O)[O-])cc12)c1cc(-c2ccccc2Cl)nc2ccccc12,+,3,3,0,-22,-10,-32
CC(=O)c1cccc(NC(=O)c2cccc3c(-c4cccc(C(N)=O)c4)coc23)c1,+,.,22,1,31,-25,57*
CCOc1cc(/C=C2/C(=N)N3C(=NC2=O)SN=C3S(=O)(=O)CC)ccc1OC(=O)c1ccco1,+,6,30,27,16,-5,4
O=C(N/N=C/c1ccc(-c2ccc([N+](=O)[O-])cc2)o1)c1cccnc1,+,13,8,8,49*,-15,-17
COc1ccc(CCC(=O)OCc2csc(CC(=O)Nc3ccc(C)cc3)n2)cc1OC,i,.,4,3,.,.,.
O=c1cc(-c2cccc(F)c2)oc2ccccc12,+,.,3,-5,-19,5,-14
CCN(CC)c1ccc2cc(-c3nnc(-c4ccncc4)o3)c(=O)oc2c1,.,.,-74,-84,.,.,.
O=S(=O)(Cc1ccccc1)N1CCN(c2ncccn2)CC1,i,-2,2,-1,.,.,.
SMILES,Rpn11 inh,TPT1 inhibitor,CSN inh,HNF4A DNA FP,Rpn11 inh conf,MMP-2 inh,Thrombin inh
Cc1nnc(-n2ncc(C#N)c2N)c2nn(-c3cccc(Cl)c3)c(C)c12,i,8,6,12,.,.,.
CCN1CCc2nc(NC(=O)CC(c3ccccc3)c3ccccc3)sc2C1,i,16,5,5,.,.,.
O=C(C[C@@H]1C[C@H]2c3cc(NC(=O)NC4CCCCC4)ccc3O[C@H]2[C@H](CO)O1)NC1CCCCC1,i,.,0,0,.,.,.
Cc1ccc(O)c(N=NC2=C(O)CC(C)(C)CC2=O)c1,+,12,8,24,11,-87,6
NC(=O)CC(NC(=O)c1ccc(Br)cc1)c1ccc(NC2CCCCCC2)c([N+](=O)[O-])c1 (centres undefined),+,0,14,25,40*,-11,8
CC1C(=O)N(Cc2cn(Cc3ccco3)nn2)CCS(=O)(=O)N1Cc1ccc(-c2cccnc2)cc1 (centres undefined),+,.,10,-3,-3,23,13
COc1ccc(/C(C)=N/NC(=O)c2ccncc2)cc1,i,0,3,-3,.,.,.
CCOc1cccc(CN2CCCC(C(=O)c3cc(Cl)ccc3OC)C2)c1O (centres undefined),i,-2,4,-1,.,.,.
CCN1C(=O)c2cccc3c(NC(=O)c4ccccc4)ccc1c23,i,1,-3,2,.,.,.
CCCCCN(C(=O)CCC(=O)OCC(=O)N1CCCCC1)c1c(N)n(CCCC)c(=O)[nH]c1=O,i,-2,4,4,.,.,.
CC(=O)C1=C(O)C(=CC=Cc2ccccc2)OC1=O,+,.,9,60*,43*,-17,26
COC(=O)C1=C(C)NC(C)=C(C(=O)OC)C1c1ccc(-c2cc(Cl)ccc2Cl)o1,i,5,2,3,.,.,.
COC(=O)c1ccc(NC(=O)Cc2ccccc2)cc1,i,-4,-2,0,.,.,.
CC(C)Oc1ccc2ccccc2c1CNC[C@H]1O[C@@H](n2ccc(=O)[nH]c2=O)[C@H](O)[C@@H]1O,i,.,-1,-4,.,.,.
CC(=O)N1CCN(Cc2cc(=O)oc3ccccc23)CC1,i,.,-2,1,.,.,.
COc1ccc(CCn2c(N)c(C(=O)NCc3ccco3)c3nc4ccccc4nc32)cc1,+,4,11,9,-2,31,25
CCOC(=O)N1CCN(c2cc(=O)n(C3CCCCC3)c(=O)[nH]2)CC1,i,-4,0,1,.,.,.
O=C(NCCCn1cccn1)C1CCC(=O)N(Cc2ccccc2F)C1 (centres undefined),i,-2,1,-12,.,.,.
O=c1[nH]c(=O)n(C2CCCCCC2)c(O)c1C=NCc1ccc(F)cc1,i,-3,4,-1,.,.,.
O=C(NCCc1ccc(Cl)cc1)c1ccc2ccccc2n1,i,3,2,4,.,.,.
COc1ccc(N2CCN(Cc3nc4scc(-c5ccccc5)c4c(=O)[nH]3)CC2)cc1,i,10,2,7,.,.,.
COc1ccccc1-n1cc(C(=O)c2cc(Cl)ccc2O)cc(C#N)c1=O,+,13,4,7,17,-23,8
